Laboratory results: ChEMBL document CHEMBL1140996, “Synthesis and in vitro antibacterial activity of new steroidal thiosemicarbazone derivatives” (2008)
In brackets after ≈: the same amount, converted by molar mass.

Key:
[1] = test system: Staphylococcus aureus; test: Antibacterial activity against Staphylococcus aureus at 10 to 100 ug/mL after 18 hrs by halo zone test; type: functional
Summary of the method: (§1)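 Disk diffusion (halo zone). Strains subcultured in BHI, 18 h at 37 °C. Cells suspended in saline by McFarland to about 10^5 CFU/mL, mixed with antibiotic agar at 40 °C and plated. 6.0 mm paper disks loaded with DMSO-stock dilutions of 10, 20, 25, 50 and 100 per mL. Inhibition zone diameter (mm) read after 18 h at 36 °C. Amoxicillin (30) disk positive control, DMSO disk negative control.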

[2] = test system: Streptococcus pyogenes; test: Antibacterial activity against Streptococcus pyogenes at 10 to 100 ug/mL after 18 hrs by halo zone test; type: functional; summary of the method: as §1
[3] = test system: Salmonella typhimurium; test: Antibacterial activity against Salmonella Typhimurium at 10 to 100 ug/mL after 18 hrs by halo zone test; type: functional, Salmonella enterica subsp. enterica serovar Typhimurium; summary of the method: as §1
[4] = test system: Escherichia coli; test: Antibacterial activity against Escherichia coli at 10 to 100 ug/mL after 18 hrs by halo zone test; type: functional; summary of the method: as §1
[5] = test system: Staphylococcus aureus; test: Antibacterial activity against Staphylococcus aureus after 18 hrs by macro dilution test; type: functional
Summary of the method: (§2)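 Macro-dilution broth test. Each tube received a 24 h old inoculum, standard inoculum about 10^5 CFU/mL. Incubated 18 h at 37 °C. MIC taken visually as the lowest concentration preventing visible growth. Amoxicillin positive control, DMSO negative control.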

[6] = test system: Streptococcus pyogenes; test: Antibacterial activity against Streptococcus pyogenes after 18 hrs by macro dilution test; type: functional; summary of the method: as §2
[7] = test system: Salmonella typhimurium; test: Antibacterial activity against Salmonella Typhimurium after 18 hrs by macro dilution test; type: functional, Salmonella enterica subsp. enterica serovar Typhimurium; conditions: Salmonella enterica; summary of the method: as §2
[8] = test system: Escherichia coli; test: Antibacterial activity against Escherichia coli after 18 hrs by macro dilution test; type: functional; summary of the method: as §2

| SMILES | inhibition zone (IZ) [1] | inhibition zone (IZ) [2] | inhibition zone (IZ) [3] | inhibition zone (IZ) [4] | MIC [5] | MIC [6] | MIC [7] | MIC [8] |
| --- | --- | --- | --- | --- | --- | --- | --- | --- |
| CC(=O)O[C@H]1CC[C@@]2(C)C(=C/C(=N\NC(=S)NC3CCCCC3)[C@H]3[C@@H]4CC[C@H]([C@H](C)CCCC(C)C)[C@@]4(C)CC[C@@H]32)C1 | 14.6 mm | 16.8 mm | 14.5 mm | 13.2 mm | 64 µg/mL (≈ 107 µM) | 64 µg/mL (≈ 107 µM) | 64 µg/mL (≈ 107 µM) | 32 µg/mL (≈ 53.5 µM) |
| CC(=O)O[C@H]1CC[C@@]2(C)C(=C/C(=N\NC(=S)NC3CCCC3)[C@H]3[C@@H]4CC[C@H]([C@H](C)CCCC(C)C)[C@@]4(C)CC[C@@H]32)C1 | 12.5 mm | 11.8 mm | 14.6 mm | 12.4 mm | 32 µg/mL (≈ 54.8 µM) | 64 µg/mL (≈ 110 µM) | 64 µg/mL (≈ 110 µM) | 32 µg/mL (≈ 54.8 µM) |
| CC(C)CCC[C@@H](C)[C@H]1CC[C@H]2[C@@H]3/C(=N/NC(=S)NC4CCCCC4)C=C4C[C@@H](Cl)CC[C@]4(C)[C@H]3CC[C@]12C | 13.4 mm | 12.2 mm | 14.4 mm | 11.8 mm | 32 µg/mL (≈ 55.7 µM) | 64 µg/mL (≈ 111 µM) | 128 µg/mL (≈ 223 µM) | 64 µg/mL (≈ 111 µM) |
| CC(C)CCC[C@@H](C)[C@H]1CC[C@H]2[C@@H]3/C(=N/NC(=S)NC4CCCCCCC4)C=C4C[C@@H](Cl)CC[C@]4(C)[C@H]3CC[C@]12C | 15.6 mm | 14 mm | 14.6 mm | 12.4 mm | 64 µg/mL (≈ 106 µM) | 128 µg/mL (≈ 212 µM) | 128 µg/mL (≈ 212 µM) | 64 µg/mL (≈ 106 µM) |
| CC(C)CCC[C@@H](C)[C@H]1CC[C@H]2[C@@H]3/C(=N/NC(=S)NC4CCCCCCC4)C=C4CCCC[C@]4(C)[C@H]3CC[C@]12C | 9.9 mm | 11.3 mm | 10.2 mm | 10 mm | 256 µg/mL (≈ 451 µM) | 128 µg/mL (≈ 225 µM) | 128 µg/mL (≈ 225 µM) | 256 µg/mL (≈ 451 µM) |
| CC1(C)S[C@@H]2[C@H](NC(=O)[C@H](N)c3ccc(O)cc3)C(=O)N2[C@H]1C(=O)O [AMOXICILLIN] | 21 mm | 22.2 mm | 25.2 mm | 20 mm | 32 µg/mL (≈ 87.6 µM) | 32 µg/mL (≈ 87.6 µM) | 32 µg/mL (≈ 87.6 µM) | 32 µg/mL (≈ 87.6 µM) |
| CC(C)CCC[C@@H](C)[C@H]1CC[C@H]2[C@@H]3/C(=N/NC(=S)NC4CCCC4)C=C4CCCC[C@]4(C)[C@H]3CC[C@]12C | 10.4 mm | 9.5 mm | 9.2 mm | 9.4 mm | 256 µg/mL (≈ 487 µM) | 128 µg/mL (≈ 243 µM) | 128 µg/mL (≈ 243 µM) | 256 µg/mL (≈ 487 µM) |
| CC(C)CCC[C@@H](C)[C@H]1CC[C@H]2[C@@H]3/C(=N/NC(=S)NC4CCCC4)C=C4C[C@@H](Cl)CC[C@]4(C)[C@H]3CC[C@]12C | 16.2 mm | 13.4 mm | 12.5 mm | 15.6 mm | 64 µg/mL (≈ 114 µM) | 64 µg/mL (≈ 114 µM) | 128 µg/mL (≈ 228 µM) | 64 µg/mL (≈ 114 µM) |
| CC(=O)O[C@H]1CC[C@@]2(C)C(=C/C(=N\NC(=S)NC3CCCCCCC3)[C@H]3[C@@H]4CC[C@H]([C@H](C)CCCC(C)C)[C@@]4(C)CC[C@@H]32)C1 | 12.6 mm | 11.4 mm | 13.6 mm | 13.8 mm | 128 µg/mL (≈ 204 µM) | 64 µg/mL (≈ 102 µM) | 128 µg/mL (≈ 204 µM) | 128 µg/mL (≈ 204 µM) |
| CC(C)CCC[C@@H](C)[C@H]1CC[C@H]2[C@@H]3/C(=N/NC(=S)NC4CCCCC4)C=C4CCCC[C@]4(C)[C@H]3CC[C@]12C | 10.2 mm | 9.2 mm | 10.4 mm | 7.8 mm | 128 µg/mL (≈ 237 µM) | 256 µg/mL (≈ 474 µM) | 256 µg/mL (≈ 474 µM) | 128 µg/mL (≈ 237 µM) |
